# Measured values pooled from the literature.
# Compare with care: the assays were run in different laboratories.
Compound,test system,setting,bioavailability [%]
C#Cc1cnc2nc(O)n(C(CC)CC)c2n1,"Sprague-Dawley rat, plasma","oral, 1 mg/kg",> 90
Cl.Clc1ccc2c(c1)nc(N1CCNCC1)n2Cc1ccccc1,"rat, plasma","oral, 5 mg/kg",42
CNC(=O)c1cccc(-c2ccc(O[C@H]3O[C@H](CO)[C@@H](O)[C@H](O)[C@@H]3O)c(C)c2)c1,"male Sprague-Dawley rat, plasma","oral, 10 mg/kg, single dose",1.34
CC[C@H](C)[C@H](NC(=O)[C@H](Cc1ccccc1)NC(=O)[C@H](CCC(=O)O)NC(=O)[C@H](CCCNC(=N)N)NC(=O)[C@H](C)NC(=O)[C@H](C)NC(=O)[C@H](CCC(N)=O)NC(=O)[C@H](CCC(=O)O)NC(=O)[C@H](CCC(=O)O)NC(=O)[C@H](CC(C)C)NC(=O)[C@H](Cc1ccc(O)cc1)NC(=O)[C@H](CO)NC(=O)[C@H](CO)NC(=O)[C@@H](NC(=O)[C@H](CC(=O)O)NC(=O)[C@H](CO)NC(=O)[C@@H](NC(=O)[C@H](Cc1ccccc1)NC(=O)[C@@H](NC(=O)CNC(=O)[C@H](CCC(=O)O)NC(=O)[C@H](C)NC(=O)CCc1c[nH]cn1)[C@@H](C)O)[C@@H](C)O)C(C)C)C(=O)N[C@@H](C)C(=O)N[C@@H](Cc1c[nH]c2ccccc12)C(=O)N[C@@H](CC(C)C)C(=O)N[C@H](C(=O)N[C@@H](CCCNC(=N)N)C(=O)NCC(=O)N[C@@H](CCCNC(=N)N)C(=O)N[C@@H](CCCCNC(=O)COCCOCCNC(=O)COCCOCCNC(=O)CC[C@H](NC(=O)CCCCCCCCCCCCCCCCC(=O)O)C(=O)O)C(=O)O)C(C)C,"rat, plasma","subcutaneous, 20 nmol/kg",38.7
Oc1c(-n2ccnn2)cnn1-c1cc(N2CCOCC2)ncn1,"rat, plasma","oral, 30 mg/kg",34
COc1ccc2c(=O)oc3c(OC)cc(CC(O)CN(C)C)c4c(=O)oc1c2c34 (stereo not shown),"rat, plasma",oral,~37
N#Cc1ccc(Nc2nc(N)cc(Oc3c(F)cc(-c4ccc(C#N)cc4)cc3F)n2)cc1,"Sprague-Dawley rat, plasma","oral, 5 mg/kg",6.51
COc1c(C#N)ccnc1N1C2CCC1CN(C(=O)c1cccnc1-n1cccn1)C2,"rat, plasma","oral, 30 mg/kg",8.5
CCOC(=O)[C@@]12C[C@@H]1[C@@H](n1ccc3c(NC)nc(C#Cc4ccc(Cl)s4)nc31)[C@H](O)[C@@H]2O,"male Sprague-Dawley rat, plasma","oral, 3 mg/kg",92.3
Cn1cc(-c2cc(N3CCCS3(=O)=O)ccc2Oc2ccc(F)cc2F)c2c(F)c[nH]c2c1=O,"Sprague-Dawley rat, plasma","oral, 3 mg/kg",20 to 30
Cc1cn(-c2cc(NC(=O)c3cccc(-c4ccc5nc(NC(=O)C6CC6)sc5n4)c3)cc(C(F)(F)F)c2)cn1,"rat, serum","oral, 2 mg/kg",4.7
Oc1c(-n2ccnc2)cnn1-c1cc(N2CCCCC2)ncn1,"rat, plasma","oral, 30 mg/kg",39
COc1ccc2c(Cc3ccccc3F)c3n(c(=O)c2c1OC)CCc1cc2c(cc1-3)OCO2,"rat, plasma","oral, 5 mg/kg",15
N#C[C@]1(CO)O[C@@H](n2cnc3c(=O)[nH]c(N)nc32)C[C@@H]1O,"male Sprague-Dawley rat, plasma","oral, 1 mg/kg",~70
N#Cc1ccc(-c2ccc(C[C@@H](C#N)NC(=O)C3(N)CCOCC3)cc2)cc1,"Sprague-Dawley rat, plasma","oral, 3 mg/kg",92
Cc1c(-c2ccccc2)cccc1N1C(=O)c2cc(CN[C@H](C(=O)O)C(C)O)c(OCc3cccc(C#N)c3)cc2C1=O (stereo partly shown),"Sprague-Dawley rat, plasma","oral, 50 mg/kg",0.31
